Only some compounds are listed: those with a hit (about 1.4% of all), similar ones and a draw of the others.
DAGLB inh: DAGLB lipase inhibitors, primary screen, biochemical, fluorescence, HTS. Diacylglycerol lipase-beta (Homo sapiens), Q8NCG7. HEK293T DAGLB membrane lysate, EnzChek fluorogenic substrate. inhibition, % at 5.17 µM. 340,000 compounds, 0.059% hits. AID 504411, 2011; in the data active = inhibition above about 34%;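 note: 0% = enzyme with vehicle and 100% = wells lacking enzyme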
Target sequence (Q8NCG7 whole entry, looked up): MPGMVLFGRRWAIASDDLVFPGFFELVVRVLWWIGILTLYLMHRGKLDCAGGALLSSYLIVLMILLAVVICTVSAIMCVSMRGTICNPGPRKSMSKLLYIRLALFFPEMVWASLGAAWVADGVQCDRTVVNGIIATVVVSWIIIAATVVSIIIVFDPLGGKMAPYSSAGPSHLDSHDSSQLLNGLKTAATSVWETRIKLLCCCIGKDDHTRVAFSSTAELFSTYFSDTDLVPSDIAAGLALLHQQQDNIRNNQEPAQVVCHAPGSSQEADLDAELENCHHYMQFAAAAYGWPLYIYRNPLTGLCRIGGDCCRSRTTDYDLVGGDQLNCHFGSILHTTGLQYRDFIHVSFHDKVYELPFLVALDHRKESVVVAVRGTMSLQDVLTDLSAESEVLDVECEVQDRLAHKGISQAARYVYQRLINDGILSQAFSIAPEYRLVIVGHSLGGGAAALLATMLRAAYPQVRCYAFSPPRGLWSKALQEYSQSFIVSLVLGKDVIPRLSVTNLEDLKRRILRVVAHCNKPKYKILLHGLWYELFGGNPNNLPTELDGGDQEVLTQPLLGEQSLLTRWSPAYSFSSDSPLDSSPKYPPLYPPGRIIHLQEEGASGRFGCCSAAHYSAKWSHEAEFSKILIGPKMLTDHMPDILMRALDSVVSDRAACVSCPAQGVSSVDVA
MOR-DOR ag-1: agonists of OPRM1-OPRD1 heterodimerization, primary screen, cell-based, luminescence | activation, % at 9.3 µM | cells | 340,000 compounds, 0.3% hits | Mu-type opioid receptor (Homo sapiens) + Delta-type opioid receptor (Homo sapiens), … | AID 504326, 2011;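 note: 0% = vehicle-treated cells and 100% = reference agonist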
Arrestin-AP2 inh: inhibitors of beta-arrestin/AP2 binding, primary screen, biochemical, GPCR trafficking, flow cytometry; 340,000 compounds, 0.31% hits; FITC-arrestin peptide / GST-AP2 beads; AP2 beta2 appendage carries R879A mutation; inhibition, % at 10 µM; beta-arrestin 1 C-terminal peptide binding to AP2 beta2-adaptin appendage (human);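 active = inhibition above a set limit, near 3 SD of compounds lacking own fluorescence, cut at about 54% in these data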;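 note: plate controls were DMSO wells for no effect and 5 µM unlabelled arrestin peptide for full effect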
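Test system: GST-tagged AP2 beta2-adaptin appendage (R879A) on 4 µm glutathione beads; also added: fluorescein-tagged arrestin peptide at 50 nM final; timing: 12 min plus 1 h, RT; signal: flow cytometry, FL1 (488/535 nm); read-out: percent drop in bead-associated FITC signal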
HTR5A ag: HTR5A agonists in luminescence cell assay, primary screen, counter-screen for OPRM1-OPRD1 heterodimer agonist project, full-deck HTS | 5-hydroxytryptamine receptor 5A (Homo sapiens), P47898 | cell-based | activation, % at 9.3 µM | 340,000 compounds, 0.61% hits | AID 504692, 2011; in the data active = activation mostly above about 9.5%, no sharp cut-off; inactive = mostly below about 7.6%;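 note: 0% = cells with vehicle only and 100% = reference agonist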
MOR-DOR inv ag-1: inverse agonists of MOR-DOR heterodimerization, primary screen, cell-based, luminescence | cell-based MOR-DOR heterodimer luminescence, inverse agonism | inhibition, % at 9.3 µM | Mu-type opioid receptor (Homo sapiens) + Delta-type opioid receptor (Homo sapiens), … | 340,000 compounds, 0.21% hits; in the data active = inhibition above about 22%, passing the limit was not always enough;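 note: 0% = cells with DMSO and 100% = wells without cells with DMSO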
HTR5A inv ctr: HTR5A inverse agonists in luminescence cell assay, primary screen, counter-screen for OPRM1-OPRD1 heterodimer inverse agonist project, full-deck HTS; 5-hydroxytryptamine receptor 5A (Homo sapiens), P47898; HTR5A cell line, inverse agonism; inhibition, % at 9.3 µM; 340,000 compounds, 0.083% hits; AID 504634, 2011; in the data active = inhibition mostly above about 23%, no sharp cut-off; inactive = mostly below about 18%;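 note: 0% = cells with DMSO and 100% = no-cell wells with DMSO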
MOR-DOR inv ag-2: inverse agonists of MOR-DOR heterodimerization, counter-screen for HTR5A inverse agonist project, cell-based, luminescence; 190 tested, under 10 active; inhibition, % at 9.3 µM; shares compounds with HTR5A inv ctr; U2OS counter-screen cells, complementation luminescence; call rule not given here;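 note: 0% = cells with DMSO and 100% = wells without cells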
HTR5A inv confrm: HTR5A inverse agonists, retest of hits, confirmation, cell-based, luminescence; HTR5A-expressing cells, inverse agonism; inhibition, % at 9.3 µM; AID 504916, 2011; 190 tested, under 10 active; shares compounds with HTR5A inv ctr; call rule not given here;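 note: 0% = cells with DMSO and 100% = no cells with DMSO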
MOR-DOR ag-2: OPRM1-OPRD1 heterodimerization promoters, counter-screen for HTR5A agonist project, cell-based, luminescence. shares compounds with HTR5A ag. U2OS counter-screen cells, complementation luminescence, 3 h. activation, % at 9.3 µM. 800 compounds, 13% hits. AID 504913, 2011
HTR5A ag conf: HTR5A agonists, retest of hits, confirmation, cell-based, luminescence. shares compounds with HTR5A ag. HTR5A agonist cell assay. activation, % at 9.3 µM. 800 compounds, 17% hits; in the data active = activation above about 17%;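 note: 0% = cells with vehicle only and 100% = full reference agonist response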
Starred values were filed as active, the others as inactive; i = inactive; x = not tested or not shown. Cut-off read from the data, not from the text of the source, unless noted: active = activation above about 18%; inactive = the rest.

SMILES | DAGLB inh | MOR-DOR ag-1 | Arrestin-AP2 inh | HTR5A ag | MOR-DOR inv ag-1 | HTR5A inv ctr | MOR-DOR ag-2 | HTR5A ag conf | others
C1CCC(c2nn3c(-c4n[nH]c5c4CCC5)nnc3s2)CC1 | 1 | 0 | 16 | 1 | 1 | -3 | x | x
O=C(CSc1nc2ccccc2c(=O)[nH]1)c1ccc(O)cc1O | -1 | 4 | 22 | 16* | -21 | -5 | 1 | 2
O=C(c1cc2ccccc2oc1=O)N1CCN(Cc2ccc3c(c2)OCO3)CC1 | 0 | -1 | -12 | 1 | 5 | -2 | x | x
Cc1ccc(S(=O)(=O)NC(=NC2CCCCC2)c2ccc(Cl)cc2)cc1 | -2 | 1 | -3 | 14* | -11 | -43 | 2 | 4
CCCn1c(=O)c2[nH]cnc2n(-c2ccccc2C)c1=O | 1 | -3 | -17 | 2 | 16 | 1 | x | x
O=C(CCC(=O)c1ccccc1)NCCc1c[nH]c2ccccc12 | -1 | -1 | 4 | 94* | 8 | -293 | 2 | 89*
NCCCCc1ccc2ccc3cccc4ccc1c2c34 | 4 | 7 | -16 | 16* | -36 | -40 | 15 | 5
COc1cccc(/C=N/Nc2nc(Nc3ccccc3)nc(-n3nc(C)cc3C)n2)c1O | 7 | 1 | 32 | -18 | -4 | 40* | x | x | MOR-DOR inv ag-2=i;HTR5A inv confrm=-4
NC(=O)c1ccc(NC(=O)CN2CCOCC2)cc1 | -2 | -1 | 0 | -9 | 6 | 34* | x | x | MOR-DOR inv ag-2=43*;HTR5A inv confrm=22
C=C1C(=O)OC2CC1C(O)CC(C)=CCCC(C)=CC(O)CC2C (stereo unspecified) | 2 | -1 | -13 | 18* | 4 | -71 | -2 | -4
COc1ccccc1C(=O)OCC(=O)c1cccc([N+](=O)[O-])c1 | 2 | -4 | x | -2 | 19 | 8 | x | x
COC(=O)c1c(NC(=O)CSc2n[nH]c(N)n2)sc(C)c1C | -2 | -1 | 28 | -1 | 8 | 0 | x | x
Cc1ccc(NC(=O)CNC(=O)COc2ccccc2)nc1 | 2 | -3 | 6 | -20 | 13 | 49* | x | x | MOR-DOR inv ag-2=i;HTR5A inv confrm=-5
COc1cc2nc(C3CCC3)nc(N3CCN(c4ccccn4)CC3)c2cc1OC | -3 | -1 | -14 | 1 | 8 | 52* | x | x | MOR-DOR inv ag-2=-23;HTR5A inv confrm=-2
COc1cc(NC(=O)COc2ccc([N+](=O)[O-])cc2)ccc1NC(=O)c1ccco1 | -1 | x | x | x | x | x | x | x
COCCCNC(=O)c1ccc2c(=O)n(Cc3ccc4c(c3)OCO4)c(=S)[nH]c2c1 | 4 | -1 | -5 | 3 | 4 | 57* | x | x | MOR-DOR inv ag-2=-3;HTR5A inv confrm=-13
COc1cc(/C=C/C(=O)c2ccc(O)cc2)ccc1OCC#N | 1 | -3 | 1 | -14 | 16 | 48* | x | x | MOR-DOR inv ag-2=-20;HTR5A inv confrm=0
CC1=C(CCN2CCN(C3CCCC3)C(CCO)C2)C(C)(C)CCC1 (stereo unspecified) | 0 | 5 | 22 | -1 | -28 | -31 | x | x
COc1ccc([C@H]2C[C@@H](O)[C@H](n3cc(-c4ccc(F)cc4)nn3)CN2C(=O)C2CCCCC2)cc1 | -1 | x | x | x | x | x | x | x
O=[N+]([O-])c1ccc(O)c(N=Cc2sc3ccccc3c2O)c1 | 17 | -3 | 17 | -1 | 14 | 46* | x | x | MOR-DOR inv ag-2=-7;HTR5A inv confrm=19
CCC(=O)N1CCN(c2ccccc2NC(=O)c2cccc(C)c2)CC1 | -2 | 1 | 1 | -2 | -4 | 6 | x | x
Cc1ccccc1-n1nnnc1SCC(=O)c1c(N)n(C2CC2)c(=O)[nH]c1=O | 3 | -2 | -20 | -4 | 13 | 12 | x | x
Cc1cc(C)nc(SCC(=O)N/N=C\c2sccc2C)n1 | -2 | 0 | 2 | 22* | 1 | -48 | 2 | 22*
COc1ccc(NC(=O)CN(C)C(=O)/C=C/c2ccc(OCc3ccccc3)cc2)cc1 | 3 | 10 | 29 | 24* | -83 | -51 | 2 | 1
CC(=O)N1CCc2cc(Br)cc(S(=O)(=O)N3CCN(c4ccccn4)CC3)c21 | 1 | -1 | 3 | 1 | 8 | 46* | x | x | MOR-DOR inv ag-2=-40;HTR5A inv confrm=8
SMILES | DAGLB inh | MOR-DOR ag-1 | Arrestin-AP2 inh | HTR5A ag | MOR-DOR inv ag-1 | HTR5A inv ctr | MOR-DOR ag-2 | HTR5A ag conf | others
COc1cc(-n2c(C)nc3ncn(-c4ccccc4)c3c2=O)cc(OC)c1OC | 2 | x | x | x | x | x | x | x
COc1cc(C(=O)O)ccc1OCc1ccncc1 | 1 | -2 | 0 | 16* | 10 | -1 | 0 | 0
O=C(Nc1ccc([N+](=O)[O-])cc1)c1ccccc1F | 2 | 2 | 2 | 5 | -12 | -13 | x | x
CCCn1c(SCC(=O)Nc2ccc(S(=O)(=O)N3CCOCC3)cc2)n[nH]c1=O | -2 | x | x | x | x | x | x | x
CCn1ncc(/C=N\NC(=O)c2csc3ccccc23)c1C | 0 | -3 | -1 | 18* | 16 | -71 | 49* | -4
COc1ccc(CC(C)N2CCN(c3cccc(C(F)(F)F)c3)CC2)cc1OC (stereo unspecified) | -1 | 5 | 3 | 33* | -27 | -106 | 11 | 29*
O=C(Cc1ccc(NC(=O)C2CCCN(C(=O)CCc3ccccc3)C2)cc1)Nc1cccc(C(=O)N2CCCC2)c1 (stereo unspecified) | -5 | 0 | 6 | 5 | -2 | -17 | x | x
CSCCC(NC(=O)c1ccco1)C(=O)NCCc1ccc(Cl)cc1 (stereo unspecified) | 0 | 2 | 6 | -4 | -8 | 14 | x | x
O=C(CSc1n[nH]c(-c2ccco2)n1)Nc1sc2c(c1C(=O)Nc1ccccc1)CCCC2 | 1 | 1 | 24 | 18* | -6 | -30 | 3 | 4
O=C(CCN1C(=O)C2C3CCC(C3)C2C1=O)OCC(=O)c1ccc(Br)cc1 (stereo unspecified) | -3 | -3 | -17 | 2 | 16 | -8 | x | x
Cc1nc(N)nc(N)c1CCCc1ccc(Cl)c(Cl)c1 | -11 | 2 | 9 | 18* | -8 | -30 | 1 | 0
